How the values were obtained:
[1] = tested on: Radical scavenging activity; assay: Antioxidant activity assessed as DPPH radical scavenging activity at 10 uM by TEAC assay; format: functional
In short: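 Test solutions of 10 µM in MeOH were mixed 0.2 mL to 1.8 mL with methanolic DPPH at 22 mg/L. Absorbance at 517 nm was read every minute for 5 min, then every 5 min up to 30 min. Activity was followed over time and expressed as Trolox equivalent antioxidant capacity (TEAC).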

[2] = Cytotoxicity against rat WB344 cells at 5 uM after 24 hrs; format: cell-based; conditions: wb344, 24 h
In short: (§1)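 Neutral red uptake: cells in DMEM were grown ~24 h, then given compounds in DMSO for 24 h, then NR-containing medium ([…] as printed) for 3 h. Cells were PBS-washed, fixed 15 min in 0.5% formaldehyde/1% CaCl2, and dye extracted in 1% HOAc/50% EtOH with 20 min shaking. Read at A540 as % of DMSO control; mean of three independent measurements.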

[3] = Cytotoxicity against rat WB344 cells at 25 uM after 24 hrs; format: cell-based; conditions: wb344, 24 h; in short: as §1
[4] = Cytotoxicity against rat WB344 cells at 100 uM after 24 hrs; format: cell-based; conditions: wb344, 24 h; in short: as §1
[5] = Cytotoxicity against rat WB344 cells after 24 hrs; format: cell-based; conditions: WB344, 24 h
In short: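 Epithelioid cells were cultured in DMEM ~24 h, exposed 24 h to DMSO-dissolved compounds, then to neutral red for 3 h. After formaldehyde/CaCl2 fixation, dye was extracted in acidified ethanol and read at 540 nm. Inhibition = (1 − T/C) × 100 against control OD540; IC50 taken from dose-response curves.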

| SMILES | Trolox equivalent antioxidant capacity (TEAC) [1] | Activity [2] | Activity [3] | Activity [4] | IC50 [5] |
| --- | --- | --- | --- | --- | --- |
| C=C(C)C(O)CC/C(C)=C/Cc1c(O)cc2c(c1O)C(=O)[C@H](O)[C@@H](c1ccc(O)c(OC)c1)O2 (stereo not given in full) | 2 | – | – | – | – |
| CC(C)=CCC/C(C)=C/Cc1c(O)cc2c(c1O)C(=O)C[C@@H](c1ccc(O)cc1)O2 [BONANNIONE A] | 0.4 | 97% | 95% | 9% | – |
| CC(C)=CCC/C(C)=C/Cc1c(O)cc2c(c1O)C(=O)C[C@@H](c1ccc(O)c(O)c1)O2 [NYMPHAEOL A] | 5.2 | 98% | 57% | 2% | 14.3 µM |
| COc1cc([C@@H]2CC(=O)c3c(cc(O)c(C/C=C(\C)CCC=C(C)C)c3O)O2)ccc1O | 0.8 | 100% | 73% | 2% | 30.2 µM |
